Only some compounds are listed: those with a hit (about 3.8% of all), similar ones and a draw of the others.
Xi reactivation = activators of inactive X chromosome reactivation, primary screen, imaging, XiGFP fibroblasts, GFP high-content imaging, set 2; XiGFP mouse fibroblasts, % GFP-positive cells imaging, 3 d; cells co-treated with 5-aza-dC sensitizer; scaled so ellipticine positive control = 100%; activation, % at 7.58 µM; hit rate 0.055% among 360,000; AID 743238, 2013;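 active means mean normalized replicate activation at least 10% and every replicate at or above 10%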
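System: SV40-immortalized XiGFP fibroblast cells, line 68-5-11 / Incubation: 3-day compound exposure, then 15 min fixation at room temperature / Compound: single concentration per compound, delivered by pin transfer / Buffer or medium: DMEM plus 5-aza-dC sensitizer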
FGF22 binding = binders of human FGF22 protein, primary screen, FGF22 synaptogenesis inhibitor project, biophysical, thermal shift, single point; Fibroblast growth factor 22 (Homo sapiens), Q9HCT0; recombinant FGF22 thermal shift, SYPRO orange fluorescence; percent of sucrose octasulfate shift, DMSO zero; activity (Tm shift, normalised), % at 9.99 µM; hit rate 1.5% among 340,000;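 active means mean Tm shift, scaled 0 neutral to 100 positive control, at about 1.3% or above, every replicate too, limit read from the data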
Target sequence (Q9HCT0 whole entry, looked up): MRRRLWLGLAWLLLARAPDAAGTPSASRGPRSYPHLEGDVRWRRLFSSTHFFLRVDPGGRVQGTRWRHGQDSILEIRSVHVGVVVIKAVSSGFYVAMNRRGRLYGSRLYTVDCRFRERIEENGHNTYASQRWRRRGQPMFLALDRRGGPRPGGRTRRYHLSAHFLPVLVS
ARNT TACC3 PPI = disruptors of ARNT/TACC3 protein interaction, primary screen, biochemical, AlphaScreen, single concentration; AID 623870, 2012; inhibition, % at 9.99 µM; Transforming acidic coiled-coil-containing protein 3 (Homo sapiens), Q9Y6A5; hit rate 0.66% among 390,000; AlphaScreen His-ARNT PAS-B/GST-TACC3 binding, luminescence; TACC3 fragment carries E629A point mutation;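 active means mean inhibition of replicates at least 50% and at least half of replicates each reaching 50%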
FN deposit inh = inhibitors of fibronectin matrix deposition, primary screen, AH1F cells, Alexa488-fibronectin fluorescence, plate reader. AH1F fibroblasts, overnight. inhibition, % at 12.6 µM. hit rate 0.086% among 350,000. AID 743247, 2014;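 active means mean inhibition across replicates of 30% or more, regardless of how many single replicates reach that level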
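Material – AH1F fibroblast monolayer, labelled fibronectin deposition · Reagent – labelled fibronectin 24 nM · Timing – 1 h adhesion, overnight exposure · Measured by – fluorescence at 485 nm excitation, 525 nm emission · Read-out – inhibition of fibronectin deposition signal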
SIRT5 inh = SIRT5 desuccinylase inhibitors, primary screen, biochemical, fluorescence imaging, single point, set 5; Purified SirT5, succinyl-peptide AMC, trypsin-coupled fluorescence; AID 652115, 2013; NAD-dependent protein deacylase sirtuin-5, mitochondrial (Homo sapiens), Q9NXA8; inhibition, % at 15 µM; hit rate 1.1% among 330,000; in the data active means inhibition above about 15%
Target sequence (Q9NXA8 whole entry, looked up): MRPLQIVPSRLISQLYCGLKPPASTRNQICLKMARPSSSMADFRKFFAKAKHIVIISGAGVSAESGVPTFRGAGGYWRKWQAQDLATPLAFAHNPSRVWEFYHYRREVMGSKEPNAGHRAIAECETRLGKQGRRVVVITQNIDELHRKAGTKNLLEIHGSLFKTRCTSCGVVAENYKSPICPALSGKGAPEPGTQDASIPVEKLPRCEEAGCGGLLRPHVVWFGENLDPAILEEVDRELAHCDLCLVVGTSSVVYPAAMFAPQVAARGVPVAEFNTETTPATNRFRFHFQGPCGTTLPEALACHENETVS
DENV2 CPE = inhibitors of DENV2 cytopathic effect, primary screen, cell-based, plate reader, single concentration; DENV2-infected cells, cytopathic effect rescue; hit rate 1.7% among 350,000; CPE inhibition, % at 9.99 µM; in the data active means CPE inhibition above about 20%, passing the limit was not always enough; tested in BHK-21 cells
Of the large screens only hits and unclear results are named; the others gave an inactive call.

COC(=O)[C@@H]1C[C@@H]2CC[C@@H](O)C[C@@H]2N1Cc1ccc(Cl)cc1	none (no result: SIRT5 inh)
O=C(C[n+]1ccccc1)N/N=C/c1ccco1	none (no result: ARNT TACC3 PPI)
CO[C@@H]1CN(C)C(=O)c2ccc(NS(C)(=O)=O)cc2OC[C@H](C)N(C(=O)C2CC2)C[C@@H]1C	none (no result: DENV2 CPE)
C[C@@H]1CN([C@H](C)CO)C(=O)c2cc(NC(=O)Cn3cnnn3)ccc2O[C@@H]1CN(C)Cc1ccc(C(=O)Nc2ccccc2N)cc1	none
O=C(C[C@@H]1CC[C@@H]2[C@H](COC[C@H](O)CN2Cc2ccc3c(c2)OCO3)O1)Nc1ccc(-c2ccccc2)cc1	SIRT5 inh 15
COCC(=O)N1C[C@@H](C)[C@@H](OC)CN(C)C(=O)c2ccc(NC(=O)c3cc(C)on3)cc2OC[C@@H]1C	SIRT5 inh 34
C[C@H]1CN([C@@H](C)CO)C(=O)Cc2cc(NC(=O)Nc3cccc4ccccc34)ccc2O[C@@H]1CN(C)Cc1ccc(Cl)c(Cl)c1	SIRT5 inh 16 (no result: FN deposit inh)
Cc1ccc(S(=O)(=O)Nc2ccc3c(c2)C(=O)N([C@H](C)CO)C[C@@H](C)[C@@H](CN(C)S(=O)(=O)c2c(C)noc2C)O3)cc1	none (no result: FN deposit inh)
CO[C@H]1CN(C)C(=O)c2cc(NC(=O)Nc3ccccc3F)ccc2OC[C@H](C)N(C(C)=O)C[C@H]1C	DENV2 CPE 21.4
Cc1ccnc(N2CCC(C(=O)NNC(=O)COc3cccc4ccccc34)CC2)n1	FGF22 binding 43 (no result: ARNT TACC3 PPI)
C[C@@H]1CN([C@@H](C)CO)C(=O)c2cc(NC(=O)Cc3ccccc3)ccc2O[C@@H](C)CCCCO[C@@H]1CN(C)C(=O)c1ccncc1	none (no result: ARNT TACC3 PPI)
CCC(=O)Nc1cc(C(=O)OCc2ccc(C(=O)Oc3ccccc3)cc2)ccc1C	DENV2 CPE 82
CC(=O)N(C)C[C@H]1Oc2ncc(C#CC(C)(C)O)cc2C(=O)N([C@@H](C)CO)C[C@@H]1C	DENV2 CPE 30
O=C(Nc1ccc(Cl)cn1)c1cccc2ccccc12	none
COc1ccc(C(=O)NC(=S)Nc2ccccc2[N+](=O)[O-])cc1OC	none
CC(C)NC(=O)N(C)C[C@@H]1Oc2ccc(NC(=O)Cc3ccccc3)cc2C(=O)N([C@@H](C)CO)C[C@H]1C	none (no result: FN deposit inh)
Cn1c(=O)[nH]c(=O)c2cc(C(=O)c3cc(F)ccc3O)cnc21	FGF22 binding 43.0
COCC(=O)Nc1ccc2c(c1)OC[C@@H](C)N(C(=O)Cc1cccnc1)C[C@H](C)[C@@H](OC)CN(C)C2=O	DENV2 CPE 49
Cc1ccc(N=C2C(=O)Nc3ccc(Br)cc32)cc1	SIRT5 inh 15.3
CCCN1CCC(=O)N([C@H](CSc2ccc(Br)cc2)Cc2ccccc2)CC1	none
CC[n+]1c(-c2ccccc2)csc1Nc1c(C)n(C)n(-c2ccccc2)c1=O	SIRT5 inh 21 (no result: FN deposit inh)
CCCCOC(=O)C1=C(C)N(C)C(=O)NC1c1cc2c(cc1Br)OCO2 (configuration not stated)	none (no result: ARNT TACC3 PPI)
CCOc1cc(C(=O)Nc2ccccc2N2CCOCC2)ccc1OCC(=O)N1CCCCC1	none (no result: ARNT TACC3 PPI)
CC(C)(C)CNC(=O)c1ccc2c(c1)S(=O)(=O)c1cc(Cl)ccc1C2=O	none (no result: SIRT5 inh)
C[C@@H]1CN([C@@H](C)CO)C(=O)c2cccc(NC(=O)c3cnccn3)c2O[C@H]1CN(C)Cc1ccc(Cl)c(Cl)c1	none (no result: FN deposit inh)
C[C@H](CO)N1C[C@H](C)[C@H](CN(C)C(=O)Nc2cccc(F)c2)Oc2cc(/C=C/c3ccccc3)ccc2S1(=O)=O	none (no result: FN deposit inh)

Source: PubChem BioAssay (Broad Institute)
